The term IC50 denotes the concentration at which inhibition is half-maximal. Read a high IC50 as weaker potency. For orientation: inhibition means the drop in the measured response relative to a control, in per cent.

Assay [1] deals with T1, Type-1 angiotensin II receptor (Bos taurus, UniProt P25104).
T1 sequence (P25104 whole entry): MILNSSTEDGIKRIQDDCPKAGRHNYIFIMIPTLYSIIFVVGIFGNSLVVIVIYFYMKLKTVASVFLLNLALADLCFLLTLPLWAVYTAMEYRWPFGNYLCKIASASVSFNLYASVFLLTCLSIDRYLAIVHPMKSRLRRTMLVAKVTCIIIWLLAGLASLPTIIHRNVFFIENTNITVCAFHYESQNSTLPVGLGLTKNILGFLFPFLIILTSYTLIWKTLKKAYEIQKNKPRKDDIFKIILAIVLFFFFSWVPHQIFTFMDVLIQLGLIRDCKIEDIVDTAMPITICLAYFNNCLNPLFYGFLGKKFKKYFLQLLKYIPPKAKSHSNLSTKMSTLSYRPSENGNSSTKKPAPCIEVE
In words: Inhibition of specific binding of [125 I ] Angiotensin-II (0.2 nM) to bovine adrenal cortex. It counts as tissue-based.

Assay [2] addresses T2, Angiotensin II receptor (Rattus norvegicus) (UniProt P29089+P25095+P35351). In words: Percent inhibition of the Angiotensin-II (0.1ug/kg, iv) induced pressor response after 7 hours of administration (1 mg/kg po) in rats. It counts as functional, organism-based. In outline: (§1)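 Conscious male Sprague-Dawley rats dosed orally with test compound; pressor response to AII challenge (0.1 µg/kg iv) measured at 3 and 7 h after dosing and expressed as percent inhibition. Duplicate experiments, with n = 3 for some compounds; variation in % inhibition under 30%.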

Assay [3] addresses T2, Angiotensin II receptor (Rattus norvegicus). In words: Percent inhibition of the Angiotensin-II (0.1ug/kg, iv) induced pressor response after 3 hours of administration (1 mg/kg po) in rats. It counts as functional, organism-based. A digest of the protocol:
as §1

Assay [4] shares this target. In words: Percent inhibition of the Angiotensin-II (0.1micro g/kg, iv) induced pressor response after 7 hours of administration (3 mg/kg po) in rats. It counts as functional, organism-based. In outline: as §1
Assay [5] shares this target. In words: Percent inhibition of the Angiotensin-II (0.1ug/kg, iv) induced pressor response after 3 hours of administration (3 mg/kg po) in rats. It counts as functional, organism-based. In outline:
as §1

As for `CCCCc1nc(Cl)c(CO)n1Cc1ccc(-c2ccccc2-c2nn[nH]n2)cc1` [LOSARTAN POTASSIUM], in assay [1], the IC50 came to 150 nM.
`CC[S+]([O-])c1nc2cccc(C(=O)OC)c2n1Cc1ccc(-c2ccccc2-c2nn[nH]n2)cc1` (stereo not given) registered an IC50 in assay [1] of over 1000 nM.
Regarding `C=CCOc1nc2cccc(C(=O)OC)c2n1Cc1ccc(-c2ccccc2-c2nnn[nH]2)cc1`, in assay [1], the IC50 amounted to 850 nM.
Regarding `CC(C)Cc1nc2cccc(C(=O)O)c2n1Cc1ccc(-c2ccccc2-c2nnn[nH]2)cc1`, in assay [1], the IC50 was 3200 nM.
In the case of `COCCc1nc2cccc(C(=O)O)c2n1Cc1ccc(-c2ccccc2-c2nn[nH]n2)cc1`, the IC50 in assay [1] turned out to be 580 nM. Besides, the inhibition in assay [2] stood at 3%; in assay [3], 13%.
Consider `CCSc1nc2cccc(C(=O)OC)c2n1Cc1ccc(-c2ccccc2-c2nn[nH]n2)cc1`, for which the IC50 in assay [1] turned out to be 440 nM.
Consider `COC(=O)c1cccc2nc(OCC(F)(F)F)n(Cc3ccc(-c4ccccc4-c4nn[nH]n4)cc3)c12`, for which the figures for the inhibition in assay [2] and in assay [3] were 9% and 36%, respectively.
In the case of `CCSc1nc2cccc(C(=O)O)c2n1Cc1ccc(-c2ccccc2-c2nnn[nH]2)cc1`, in assay [1], the IC50 stood at 170 nM.
With `COc1nc2cccc(C(=O)O)c2n1Cc1ccc(-c2ccccc2-c2nn[nH]n2)cc1`, the figures for the inhibition in assay [2] and in assay [3] were 80% and 97%, respectively.
In the case of `CC(C)Cc1nc2cccc(C(=O)O)c2n1Cc1ccc(-c2ccccc2-c2nn[nH]n2)cc1`, the inhibition in assay [4] is 29%; in assay [5] it was 29%; in assay [2], 13%; in assay [3], -9%.
Compound `CSc1nc2cccc(C(=O)O)c2n1Cc1ccc(-c2ccccc2-c2nnn[nH]2)cc1` came in with an IC50 in assay [1] of 120 nM.
`CCCSc1nc2cccc(C(=O)O)c2n1Cc1ccc(-c2ccccc2-c2nnn[nH]2)cc1` returned an IC50 in assay [1] of 120 nM.
Still for that read-out and setting: the value for `CCCNc1nc2cccc(C(=O)O)c2n1Cc1ccc(-c2ccccc2-c2nnn[nH]2)cc1` was 39 nM; that for `CC(C)c1nc2cccc(C(=O)O)c2n1Cc1ccc(-c2ccccc2-c2nnn[nH]2)cc1` was 82 nM.
For `CCCOc1nc2cccc(C(=O)O)c2n1Cc1ccc(-c2ccccc2-c2nn[nH]n2)cc1`, the inhibition turned out to be 100% in assay [4], 100% in assay [5], 83% in assay [2] and 87% in assay [3].
`COC(=O)c1cccc2nc(OC)n(Cc3ccc(-c4ccccc4-c4nnn[nH]4)cc3)c12` returned an IC50 in assay [1] of 490 nM.
Take `CCOc1nc2cccc(C(=O)OC)c2n1Cc1ccc(-c2ccccc2-c2nnn[nH]2)cc1`: the IC50 in assay [1] worked out at 66 nM.
`Cc1nc2cccc(C(=O)O)c2n1Cc1ccc(-c2ccccc2-c2nnn[nH]2)cc1` registered an IC50 in assay [1] of 190 nM.
Turning to `CNc1nc2cccc(C(=O)O)c2n1Cc1ccc(-c2ccccc2-c2nnn[nH]2)cc1`, the IC50 in assay [1] was 170 nM.
Take `CCCCc1nc(Cl)c(CO)n1Cc1ccc(-c2ccccc2-c2nnn[nH]2)cc1`: the inhibition in assay [4] was 74%; in assay [5], 62%; in assay [2] it was 34%; in assay [3], 21%.
For `CCCOc1nc2cccc(C(=O)O)c2n1Cc1ccc(-c2ccccc2-c2nnn[nH]2)cc1`, the IC50 in assay [1] was found to be 190 nM.
As to `O=C(O)c1cccc2nc(OCC(F)(F)F)n(Cc3ccc(-c4ccccc4-c4nn[nH]n4)cc3)c12`, the IC50 in assay [1] amounted to 580 nM. Moreover, the inhibition in assay [2] is 7%; in assay [3] it was 28%.
Regarding `CCCNc1nc2cccc(C(=O)O)c2n1Cc1ccc(-c2ccccc2-c2nn[nH]n2)cc1`, the inhibition came out at 72% in assay [4], 73% in assay [5], 66% in assay [2] and 46% in assay [3].
`CSCc1nc2cccc(C(=O)O)c2n1Cc1ccc(-c2ccccc2-c2nn[nH]n2)cc1`: in assay [1], the IC50 came out at 150 nM. In addition, the inhibition was 44% in assay [2] and 85% in assay [3].
In assay [1], `CCCCCc1nc2cccc(C(=O)O)c2n1Cc1ccc(-c2ccccc2-c2nnn[nH]2)cc1` displayed an IC50 of 560 nM.
`CCCCOc1nc2cccc(C(=O)OC)c2n1Cc1ccc(-c2ccccc2-c2nnn[nH]2)cc1`: the IC50 in assay [1] was over 1000 nM.
For the compound `COC(=O)c1cccc2nc(OC)n(Cc3ccc(-c4ccccc4-c4nn[nH]n4)cc3)c12`, the inhibition in assay [2] stood at 89%; in assay [3], 94%.
For the compound `CC(C)c1nc2cccc(C(=O)O)c2n1Cc1ccc(-c2ccccc2-c2nn[nH]n2)cc1`, the values for the inhibition in assay [4] and in assay [5] were 38% and 61%, respectively.
For the compound `CCC(C)c1nc2cccc(C(=O)O)c2n1Cc1ccc(-c2ccccc2-c2nn[nH]n2)cc1` (stereo not given), the inhibition in assay [4] turned out to be 18%; in assay [5], 15%; in assay [2], 0%; in assay [3] it was 6%.
With `CCSCc1nc2cccc(C(=O)O)c2n1Cc1ccc(-c2ccccc2-c2nn[nH]n2)cc1`, the inhibition in assay [2] stood at 57%; in assay [3], 68%.
As to `CCCCNc1nc2cccc(C(=O)O)c2n1Cc1ccc(-c2ccccc2-c2nnn[nH]2)cc1`, in assay [1], the IC50 is 650 nM.
`CCOCc1nc2cccc(C(=O)O)c2n1Cc1ccc(-c2ccccc2-c2nnn[nH]2)cc1` registered an IC50 in assay [1] of 440 nM.
With `CCOc1nc2cccc(C(=O)O)c2n1Cc1ccc(-c2ccccc2C(=O)O)cc1`, the IC50 in assay [1] worked out at 190 nM. In addition, the inhibition in assay [4] is 49%; in assay [5], 37%; in assay [2], 44%; in assay [3], 26%.
`CCC(C)c1nc2cccc(C(=O)O)c2n1Cc1ccc(-c2ccccc2-c2nnn[nH]2)cc1` (stereo not given): the IC50 in assay [1] worked out at 3900 nM.
For the compound `O=C(O)c1cccc2nc(N3CCCCC3)n(Cc3ccc(-c4ccccc4-c4nnn[nH]4)cc3)c12`, the IC50 in assay [1] is over 1000 nM.
`O=C(O)c1cccc2nc(N3CCOCC3)n(Cc3ccc(-c4ccccc4-c4nnn[nH]4)cc3)c12` gave an IC50 in assay [1] of over 1000 nM.
As for `COCc1nc2cccc(C(=O)O)c2n1Cc1ccc(-c2ccccc2-c2nn[nH]n2)cc1`, the concentration for half-maximal inhibition (IC50) in assay [1] stood at 250 nM. Further, the inhibition in assay [2] was found to be 33%; in assay [3] it was 47%.
In turn, `CCCOc1nc2cccc(C(=O)OCC)c2n1Cc1ccc(-c2ccccc2-c2nnn[nH]2)cc1` returned an IC50 in assay [1] of 1000 nM.
For the compound `CCOCc1nc2cccc(C(=O)O)c2n1Cc1ccc(-c2ccccc2-c2nn[nH]n2)cc1`, the inhibition in assay [2] is 29%; in assay [3] it was 63%.
In turn, `CCCc1nc2cccc(C(=O)O)c2n1Cc1ccc(-c2ccccc2-c2nn[nH]n2)cc1` registered an IC50 in assay [1] of 170 nM. Moreover, the inhibition in assay [4] is 91%; in assay [5] it was 90%; in assay [2] it was 69%; in assay [3], 83%.
As to `CSc1nc2cccc(C(=O)O)c2n1Cc1ccc(-c2ccccc2-c2nn[nH]n2)cc1`, the inhibition in assay [4] was 95%; in assay [5] it was 100%; in assay [2], 81%; in assay [3] it was 100%.
`O=C(O)c1cccc2nc(C3CC3)n(Cc3ccc(-c4ccccc4-c4nn[nH]n4)cc3)c12` came in with an IC50 in assay [1] of 84 nM. The inhibition in assay [4] was 96%; in assay [5], 92%; in assay [2], 88%; in assay [3], 80%.
For the compound `CCCSc1nc2cccc(C(=O)O)c2n1Cc1ccc(-c2ccccc2-c2nn[nH]n2)cc1`, the inhibition was 76% in assay [4], 88% in assay [5], 100% in assay [2] and 100% in assay [3].
For the compound `CCNc1nc2cccc(C(=O)O)c2n1Cc1ccc(-c2ccccc2-c2nnn[nH]2)cc1`, the IC50 in assay [1] was 62 nM.
For `CCCCc1nc2cccc(C(=O)O)c2n1Cc1ccc(-c2ccccc2-c2nnn[nH]2)cc1`, in assay [1], the IC50 worked out at 550 nM.
With `CCSc1nc2cccc(C(=O)O)c2n1Cc1ccc(-c2ccccc2-c2nn[nH]n2)cc1`, the inhibition in assay [4] was determined as 97%; in assay [5], 99%; in assay [2] it was 90%; in assay [3], 87%.
For `C=CCOc1nc2cccc(C(=O)OC)c2n1Cc1ccc(-c2ccccc2-c2nn[nH]n2)cc1`, the inhibition was 12% in assay [2] and 14% in assay [3].
Compound `CSCCc1nc2cccc(C(=O)O)c2n1Cc1ccc(-c2ccccc2-c2nn[nH]n2)cc1` had an IC50 in assay [1] of 620 nM. The inhibition in assay [2] and in assay [3] was 10% in each case.
The compound `COC(=O)c1cccc2nc(OCC(F)(F)F)n(Cc3ccc(-c4ccccc4-c4nnn[nH]4)cc3)c12` yielded an IC50 in assay [1] of over 1000 nM.
Turning to `CCOc1nc2cccc(C(=O)OC)c2n1Cc1ccc(-c2ccccc2-c2nn[nH]n2)cc1`, the inhibition is 100% in assay [4], 100% in assay [5], 90% in assay [2] and 100% in assay [3].
Regarding `CCc1nc2cccc(C(=O)O)c2n1Cc1ccc(-c2ccccc2-c2nnn[nH]2)cc1`, in assay [1], the IC50 was 46 nM.
`COc1nc2cccc(C(=O)O)c2n1Cc1ccc(-c2ccccc2-c2nnn[nH]2)cc1` had an IC50 in assay [1] of 32 nM.
In turn, `CCSCc1nc2cccc(C(=O)O)c2n1Cc1ccc(-c2ccccc2-c2nnn[nH]2)cc1` yielded an IC50 in assay [1] of 300 nM.
The compound `CCN(C)c1nc2cccc(C(=O)O)c2n1Cc1ccc(-c2ccccc2-c2nnn[nH]2)cc1` yielded an IC50 in assay [1] of over 1000 nM.

The values above are taken from ChEMBL document CHEMBL1126750, “Nonpeptide angiotensin II receptor antagonists. Synthesis and biological activity of benzimidazolecarboxylic acids” (J Med Chem, 1993).
